The values that follow come from article PMC8873552 (Chemical Science, 2021).

The nature of data set [1]: Reaction kinetics of acrolein–azide 1,3-dipolar cycloaddition. The data set is classed as physicochemical.
For data set [2], the system named is A549 cell xenograft-bearing nude mice. The data set can be described thus: Intratumor therapy of xenograft mice. The data set is classed as in vivo, mouse. The settings on record: intratumoral, 120 nmol. The procedure, abridged: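 Nude mice bearing A549 xenografts received intratumoral injections once daily for 12 days. Comparison groups were vehicle, the azide control, the phenyl-azide conjugate and free drug. Tumour growth, body weight and survival were monitored.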

For data set [3] the test system is unchanged. Put plainly: Intravenous therapy of xenograft mice. Format: in vivo, mouse. The settings on record: 240 nmol; for survival: every three days for ten days; for tumor growth: every three days for ten days (four injections). The gist of the method: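 Nude mice bearing A549 xenografts were injected intravenously every three days over ten days, four injections in total, at twice the intratumoral concentration. Comparison groups matched the intratumoral study. Tumour growth and body weight were monitored.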

A short description of data set [4]: In vivo drug release analysis. The arrangement: species or system mouse. The settings on record: two hours after intratumoral administration. The procedure, abridged:
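A549 xenograft-bearing nude mice were dosed intratumorally. Two hours later, tumour and urine extracts were analysed by RP-HPLC for intact prodrug and free drug.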

SMILES strings stand for the structures.

Regarding `[N-]=[N+]=Nc1ccccc1` [Compound 1a, phenyl azide], the “second-order rate constant (k), reaction with acrolein to give triazoline 3a” value in data set [1] (formation of triazoline 3a) was found to be 0.00065 M⁻¹ s⁻¹.
Take `CO[C@@]12[C@H](COC(N)=O)C3=C(C(=O)C(C)=C(N)C3=O)N1C[C@@H]1N[C@@H]12` [MMC, mitomycin C]: in data set [2] (every day for 12 days), the body weight entry is reported as “more body weight loss”, the survival entry was “survived less than five days after treatment” and the tumor growth entry was “significantly inhibits tumor growth”. Moreover, the “inflammation and ADRs” value in data set [2] (post-treatment day 4) was “inflammation on the whole body”. For the same molecule, the body weight entry in data set [3] (every three days) is “the body weight loss was very drastic”. For the same molecule, in data set [3], the survival entry is recorded as “could not survive before the fourth injection” and the tumor growth result was “significantly inhibited tumor growth”. The inflammation entry in data set [3] (tenth day of treatment) is given as “inflammation in the tail area”. In data set [4], the “compound detected in tumor extract” value was “the free drug could not be detected from the tumor” and the “compound detected in urine extract” value is recorded as “the secreted MMC drug was present in the urine”.
`Cc1cc(C(C)C)c(N=[N+]=[N-])c(C(C)C)c1` [Compound 9, 4-methyl-2,6-diisopropyl-phenyl azide]: the survival entry in data set [2] (every day for 12 days) was “survived less than twelve days after treatment”; in data set [3] it was “survived less than three weeks after treatment”. The values for the tumor growth entry in data set [2] (every day for 12 days) and in data set [3] were “does not retard the tumor growth” and “does not have any effect”, respectively. Also, the tumor size in data set [2] (in two weeks) is 900 mm^3; in data set [3] (by two weeks) it was 800 mm^3.
As to `CC(C)c1cccc(C(C)C)c1N=[N+]=[N-]` [Compound 1d, 2,6-diisopropylphenyl azide], the “second-order rate constant (k), formation of 4-formyl-1,2,3-triazole 4d” value in data set [1] (formation of 4d) stood at 0.00095 M⁻¹ s⁻¹. Moreover, the “second-order rate constant (k), reaction with acrolein to give heterocycle 6” value in data set [1] (formation of heterocycle 6) was found to be 0.00633 M⁻¹ s⁻¹. For the same molecule, in data set [1] (times faster), the “rate ratio, formation of heterocycle 6 versus 4-formyl-1,2,3-triazole 4d” value was found to be 6.6 times. The “rate constant ratio, 1d to heterocycle 6 versus 1a to triazoline 3a” value in data set [1] (times higher) is given as 9.7 times.
